Structures are written as SMILES.

The test deals with Delta-type opioid receptor (Homo sapiens, UniProt P41143). The test can be described thus: Displacement of [3H]DPDPE from human delta opioid receptor expressed in HEK293 cells up to 100 uM. The test is classed as cell-based. A digest of the protocol: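 Crude membranes from transfected cells: HN9.10 cells expressing rat μ-opioid receptor, competed against μ-selective agonist [³H]DAMGO; HEK293 cells expressing human δ-opioid receptor, competed against δ-selective agonist [³H]DPDPE. Competitive displacement with three independent experiments, fitted by non-linear regression; Ki derived from IC50 via Cheng–Prusoff equation.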
Delta-type opioid receptor, sequence (P41143 whole entry): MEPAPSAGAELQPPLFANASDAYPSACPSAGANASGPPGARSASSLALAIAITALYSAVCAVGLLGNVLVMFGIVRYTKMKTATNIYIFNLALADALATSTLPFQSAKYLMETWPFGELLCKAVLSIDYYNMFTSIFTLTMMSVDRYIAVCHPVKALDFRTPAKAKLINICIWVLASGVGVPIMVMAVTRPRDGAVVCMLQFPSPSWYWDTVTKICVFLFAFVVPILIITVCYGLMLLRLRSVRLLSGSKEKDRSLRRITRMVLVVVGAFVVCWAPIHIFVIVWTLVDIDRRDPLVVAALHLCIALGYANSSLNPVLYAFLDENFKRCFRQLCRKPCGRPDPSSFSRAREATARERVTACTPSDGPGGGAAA
Background: In a radioligand displacement assay an active substance lowers the binding of a labelled ligand.

For `NC(=O)[C@H](Cc1ccccc1)NC(=O)/C(=C/c1ccccc1)NC(=O)[C@@H]1CCCN1C(=O)[C@@H](N)Cc1ccc(O)cc1`, the Ki entry was “Not Active”.

The values are drawn from ChEMBL document CHEMBL1155548, “Synthesis and evaluation of new endomorphin-2 analogues containing (Z)-alpha,beta-didehydrophenylalanine (Delta(Z)Phe) residues” (J Med Chem, 2010).
